From paper PMC11780632 (Bioinformatics and Biology Insights, 2025)
Values after ≈ are worked out from the molar mass of the structure shown.

How the values were obtained:
[1] = test system: S. aureus ATCC 25923; experiment: MIC and MBC, micro-broth dilution; type: cell-based; conditions: Staphylococcus aureus, ATCC25923, 24 h
Outline: (§1)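 Strains were grown aerobically for 24 h at 37°C. Two-fold serial dilutions of test peptide were made in 96-well plates, and an equal volume of bacterial suspension at 1 × 10⁶ CFU/mL was added. Plates were incubated for 24 h at 37°C, with gentamicin as control. MIC was taken as the lowest concentration preventing growth.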

[2] = test system: S. aureus ATCC 25923; experiment: Radial diffusion assay; type: cell-based, Staphylococcus aureus; conditions: RDA, Mueller-Hinton agar, 1 × 10^6 CFU/mL, 24 hours at 37°C, done 3 times
[3] = test system: P. aeruginosa ATCC 27853; experiment: MIC and MBC, micro-broth dilution; type: cell-based; conditions: Pseudomonas aeruginosa, ATCC27853, 24 h
Outline: as §1

[4] = test system: E. coli ATCC 25922; experiment: MIC and MBC, micro-broth dilution; type: cell-based; conditions: Escherichia coli, ATCC25922, 24 h
Outline: as §1

[5] = test system: A. baumannii ATCC 19606; experiment: MIC and MBC, micro-broth dilution; type: cell-based; conditions: Acinetobacter baumannii, ATCC19606, 24 h
Outline: as §1

With `CNC(C)C1CCC(N)C(OC2C(N)CC(N)C(OC3OCC(C)(O)C(NC)C3O)C2O)O1` (centres unmarked) [Gentamicin, gentamicin] the MIC [1] was 2000 µM (≈ 955 µg/mL), the “diameter of the inhibition zone” value [2] was 26 mm and the MIC [3] was 4000 µM (≈ 1910 µg/mL). For the same compound, the MIC [4] was 1000 µM (≈ 478 µg/mL) and the MIC [5] was 8000 µM (≈ 3820 µg/mL).
